Test results published in ChEMBL document CHEMBL1128226, “Phosphinyl acid-based bisubstrate analog inhibitors of Ras farnesyl protein transferase” (J Med Chem, 1995).

Tests used:
[1] = target: T1, Protein farnesyltransferase (Homo sapiens, UniProt P49354+P49356); test: Inhibition of Ras Farnesyltransferase enzyme from pig brain; parameters: species or system Sus scrofa; details: target entry is the homologue from another species; read-out: I50
In short: (§1)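 Pig brain FPT purified about 2000-fold over crude cytosol. Reaction contains 1 μM [3H]FPP, 7 μM recombinant p21 H-Ras (E. coli, partially purified), 25 mM MgCl2, 10 mM DTT and 100 mM HEPES 7.4, with inhibitor usually 360 to 0.02 μM. Run 1 h at 37 °C, then SDS/TCA precipitation, filtration and scintillation counting. Triplicate points; IC50 from % control vs log concentration; each compound tested at least twice.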

[2] = target: Geranylgeranyl transferase type I (Homo sapiens, UniProt P49354+P53609); test: Inhibition of Geranylgeranyl transferase type I from porcine brain tissue; parameters: species or system Sus scrofa; details: target entry is the homologue from another species; read-out: I50
In short: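 Porcine brain GGT-I, partially purified; substrates 12 μM bacterially expressed p21 rasCVLL and 0.5 μM [3H]GGPP (19.3 Ci/mmol), with 10 mM DTT, 5 mM MgCl2, 5 μM ZnCl2, 100 mM HEPES pH 7.4. Incubated 1 h at 37 °C. Protein precipitated with SDS/TCA, filtered, radioactivity counted. Triplicates, SEM reported; IC50 determined.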

[3] = target: T1, Protein farnesyltransferase; test: Inhibition of Ras Farnesyltransferase from pig brain; parameters: species or system Sus scrofa; details: target entry is the homologue from another species; read-out: I50; in short: as §1
[4] = target: T1, Protein farnesyltransferase; test: Inhibition of Ras Farnesyltransferase obtained from pig brain; 'a' indicates prodrug; parameters: species or system Sus scrofa; details: target entry is the homologue from another species; in short: as §1
[5] = test system: Geranylgeranyl transferase type I (Sus scrofa); test: Inhibition of Geranylgeranyl transferase type I from porcine brain tissue; 'a' indicates prodrug

`CC(C)=CCC/C(C)=C/CC/C(C)=C/CP(=O)(O)OCC(=O)N[C@H](C(=O)N[C@@H](CC(C)C)C(=O)N[C@@H](CO)C(=O)O)C(C)C` was tested, and the IC50 [1] was 0.06 µM and the IC50 [2] was 59 µM.

Work on `CSCC[C@H](NC(=O)[C@@H](NC(=O)[C@@H](NC(=O)CCP(=O)(O)C/C=C(\C)CC/C=C(\C)CCC=C(C)C)C(C)C)C(C)C)C(=O)O` yielded an IC50 [2] of 21 µM and an IC50 [3] of 0.006 µM.

`COC(=O)[C@H](CCSC)NC(=O)[C@@H](NC(=O)[C@@H](NC(=O)CCP(=O)(O)C/C=C(\C)CC/C=C(\C)CCC=C(C)C)C(C)C)C(C)C` was tested, and the I50 [4] was “Prepared and evaluated as prodrugs” and the I50 [5] was “Prepared and evaluated as prodrugs”.

`COC(=O)[C@H](CCSC)NC(=O)[C@@H](NC(=O)[C@@H](NC(=O)COP(=O)(O)C/C=C(\C)CC/C=C(\C)CCC=C(C)C)C(C)C)C(C)C` was tested, and the I50 [4] was “Prepared and evaluated as prodrugs” and the I50 [5] was “Prepared and evaluated as prodrugs”.

In the case of `CSCC[C@H](NC(=O)[C@@H](NC(=O)[C@@H](NC(=O)COP(=O)(O)C/C=C(\C)CC/C=C(\C)CCC=C(C)C)C(C)C)C(C)C)C(=O)O`, the IC50 [1] is reported as 0.0062 µM and the IC50 [2] is reported as 10 µM.
